Data as given in PubChem BioAssay AID588833 (Broad Institute, 2011).

Target: Scavenger receptor class B member 1 (Mus musculus) (UniProt Q61009)
Assay: mSR-BI lipid transfer blockers in CHO cells – ldlA[mSR-BI] CHO cells, fluorescence, dry powder, set 7, dose response (AID 588833)
Conditions: DiI-HDL uptake fluorescence, 3 h
How it was run: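 system = ldlA[mSR-BI] CHO cells | schedule = 3 h uptake with compounds, 37 °C | technique = bottom-read fluorescence after PBS washes, excitation 550 nm, emission 595 nm | probe or stimulus = DiI-labeled HDL at 10 µg/mL | doses = test compounds delivered by pin transfer | buffer or medium = F12, fatty acid-free BSA, HEPES buffer | benchmarks = positive control of BLT-1 at 1 µM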

Scavenger receptor class B member 1 (Mus musculus), sequence (Q61009 whole entry, looked up): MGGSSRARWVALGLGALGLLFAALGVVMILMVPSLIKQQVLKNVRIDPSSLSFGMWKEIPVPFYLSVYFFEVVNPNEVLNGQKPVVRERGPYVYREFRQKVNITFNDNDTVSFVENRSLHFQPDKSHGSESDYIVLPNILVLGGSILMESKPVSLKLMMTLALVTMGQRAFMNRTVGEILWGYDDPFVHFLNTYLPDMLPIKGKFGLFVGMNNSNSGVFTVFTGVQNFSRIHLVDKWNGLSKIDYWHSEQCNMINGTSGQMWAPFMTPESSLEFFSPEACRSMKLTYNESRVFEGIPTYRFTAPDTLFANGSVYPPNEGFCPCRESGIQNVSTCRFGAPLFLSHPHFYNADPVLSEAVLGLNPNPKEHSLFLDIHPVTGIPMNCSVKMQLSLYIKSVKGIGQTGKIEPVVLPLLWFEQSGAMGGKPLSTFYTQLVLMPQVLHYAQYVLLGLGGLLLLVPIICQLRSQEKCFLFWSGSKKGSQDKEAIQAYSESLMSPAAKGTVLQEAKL

SMILES | AC50 [nM]
C[C@H](C(=O)NC1CCCC1)N(C(=O)Cn1nnc(-c2ccc3c(c2)OCO3)n1)C1CCCCC1 | 15.4
COCC(=O)N1CCc2cc(-c3csc(NC(=O)c4cc(OC)cc(OC)c4)n3)ccc21 | 6.18
CCCCCCC1CCC/C1=N\NC(N)=S (stereo not drawn) | 0.536
